Test results taken from ChEMBL document CHEMBL4145558, “Structure-Activity Relationship Study on Odoamide: Insights into the Bioactivities of Aurilide-Family Hybrid Peptide-Polyketides” (ACS Med Chem Lett, 2018).

Columns and labels:
[1] = Permeability of the compound in pH 7.4 phosphate buffer solution after 4 hrs by LC-MS/MS based PAMPA assay; type: ADME; conditions: read-out: permeability
Procedure, shortened: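 PAMPA run at pH 7.4, under the in vitro bioassay conditions.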

[2] = test system: A549; experiment: Cytotoxicity against human A549 cells assessed as inhibition of cell growth after 72 hrs by MTS assay; type: functional, cell-based; conditions: A549, 72 h
Procedure, shortened: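 A549 cells exposed to each peptide for 72 h; growth read by MTS assay. IC50 taken as the concentration giving 50% growth inhibition, n = 3.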

[3] = Protein binding in 10% fetal bovine serum at 1 uM after 4 hrs in presence of cell culture medium by rapid equilibrium dialysis based LC-MS/MS analysis; type: ADME, cell-free, Bos taurus; conditions: cattle, 10% fetal bovine serum in cell culture medium; read-out: PB (converted)
Procedure, shortened: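 Peptides tested in cell culture medium supplemented with 10% (v/v) fetal bovine serum. The ratio of unbound peptide was determined.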

SMILES	Papp at 4 h [1] [×10⁻⁶ cm/s]	fraction unbound at 4 h, 1 µM [3]	IC50 [2] [nM]
CCC[C@H](C)[C@H]1OC(=O)[C@H](C)N(C)C(=O)[C@H]([C@@H](C)CC)NC(=O)CNC(=O)[C@@H](Cc2ccccc2)N(C)C(=O)[C@H](C)NC(=O)[C@@H]([C@@H](C)CC)OC(=O)/C(C)=C/C[C@H](O)[C@@H]1C	> 1		31
CCC[C@H](C)[C@H]1OC(=O)[C@H](C)N(C)C(=O)[C@H]([C@@H](C)CC)NC(=O)CN(C)C(=O)[C@@H](Cc2ccccc2)NC(=O)[C@H](C)NC(=O)[C@@H]([C@@H](C)CC)OC(=O)/C(C)=C/C[C@H](O)[C@@H]1C			5.4
CCC[C@H](C)[C@H]1OC(=O)[C@H](C)N(C)C(=O)[C@H]([C@@H](C)CC)NC(=O)CN(C)C(=O)[C@H](Cc2ccccc2)N(C)C(=O)[C@H](C)NC(=O)[C@@H]([C@@H](C)CC)OC(=O)/C(C)=C/C[C@H](O)[C@@H]1C			48
CCC[C@H](C)[C@H]1OC(=O)[C@H](C)N(C)C(=O)[C@H]([C@@H](C)CC)NC(=O)CN(C)C(=O)[C@@H](Cc2ccccc2)N(C)C(=O)[C@H](C)NC(=O)[C@@H]([C@@H](C)CC)OC(=O)/C(C)=C/C=C/[C@@H]1C			28
CCC[C@H](C)[C@@H](O)[C@@H](C)[C@@H]1C/C=C(\C)C(=O)O[C@H]([C@@H](C)CC)C(=O)N[C@@H](C)C(=O)N(C)[C@H](Cc2ccccc2)C(=O)N(C)CC(=O)N[C@@H]([C@@H](C)CC)C(=O)N(C)[C@@H](C)C(=O)O1			4.5
CCC[C@H](C)[C@H]1OC(=O)[C@H](C)N(C)C(=O)[C@@H]([C@@H](C)CC)NC(=O)CN(C)C(=O)[C@@H](Cc2ccccc2)N(C)C(=O)[C@H](C)NC(=O)[C@@H]([C@@H](C)CC)OC(=O)/C(C)=C/C[C@H](O)[C@@H]1C			645

Now from value to compound, other results behind:

Papp at 4 h [1] [×10⁻⁶ cm/s]	fraction unbound at 4 h, 1 µM [3]	SMILES	IC50 [2] [nM]
> 1	0.241	CCC[C@H](C)[C@H]1OC(=O)[C@H](C)N(C)C(=O)[C@H]([C@@H](C)CC)NC(=O)CN(C)C(=O)[C@@H](Cc2ccccc2)N(C)C(=O)[C@H](C)NC(=O)[C@@H]([C@@H](C)CC)OC(=O)/C(C)=C/C[C@H](O)[C@@H]1C	4.2
> 1		CCC[C@H](C)[C@H]1OC(=O)[C@H](C)N(C)C(=O)[C@H]([C@@H](C)CC)NC(=O)CCN(C)C(=O)[C@@H](Cc2ccccc2)N(C)C(=O)[C@H](C)NC(=O)[C@@H]([C@@H](C)CC)OC(=O)/C(C)=C/C[C@H](O)[C@@H]1C	74
> 1		CCC[C@H](C)[C@H]1OC(=O)[C@H](C)N(C)C(=O)[C@H]([C@@H](C)CC)NC(=O)CN(C)C(=O)[C@@H](Cc2ccccc2)N(C)C(=O)[C@@H](C)NC(=O)[C@@H]([C@@H](C)CC)OC(=O)/C(C)=C/C[C@H](O)[C@@H]1C	1550
> 1	0.145	CCC[C@H](C)[C@H]1OC(=O)[C@@H](C)N(C)C(=O)[C@H]([C@@H](C)CC)NC(=O)CN(C)C(=O)[C@@H](Cc2ccccc2)N(C)C(=O)[C@H](C)NC(=O)[C@@H]([C@@H](C)CC)OC(=O)/C(C)=C/C[C@H](O)[C@@H]1C	1.9
> 1	0.028	CCC[C@H](C)[C@H]1OC(=O)[C@H](C)N(C)C(=O)[C@H]([C@@H](C)CC)NC(=O)CN(C)C(=O)[C@@H](Cc2ccccc2)N(C)C(=O)[C@H](C)NC(=O)[C@@H]([C@@H](C)CC)OC(=O)/C(C)=C/C[C@H](OC)[C@@H]1C	4.3
